Test results as given in the array DNA melting data of Ke et al. (doi:10.1101/2024.01.08.574731).

How the values were obtained:
[1] = melting temperature; fluorescence melt of hairpins on a sequencing array, two-state fit, raised by 9.35 °C to match UV melts; conditions: sodium 0.088 M
In short: (§1)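 Two-state fits, bootstrapped, provided melting temperature and folding enthalpy from Cy3 fluorescence normalised to pre-quench Cy3 and to control constructs. Library hairpins with annealed Cy3 and quencher oligos were imaged on a sequenced MiSeq flow cell in 50 mM Na-HEPES pH 8.0, 25 mM NaCl, at 2.5 °C intervals up to 60 °C. Four replicates were combined with inverse-variance weighting. A 9.35 °C upward shift was applied to fitted temperatures to match UV melts.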

[2] = folding enthalpy; higher = less favourable; fluorescence melt of hairpins on a sequencing array, two-state fit; conditions: sodium 0.088 M
In short: as §1

| Sequence | Tm [1] | folding enthalpy [2] |
| --- | --- | --- |
| GGATCCGGAAACGGATTC (.(((((....))))).) | 52 °C | -15.7 kcal/mol |
| GCTGCCGAAAGGCGTAGC ((((((....)))..))) | 50.5 °C | -17.2 kcal/mol |
| GCTCGTCGAAAGACAGC (((.(((....)))))) | 51.4 °C | -29.6 kcal/mol |
| CGCACGGAAACGTCTGCG ((((((....)))..))) | 42.6 °C | -23.8 kcal/mol |
| GCTTTTGGAAACAAGAGC (((.(((....))).))) | 41 °C | -20 kcal/mol |
| GTTGCAGGAAACTGCGAC ((.((((....)))).)) | 53.9 °C | -28 kcal/mol |
| GAAGGCGAAAGCCGGTTC ((((((....)))..))) | 43.4 °C | -9.54 kcal/mol |
| GATCGATTCTCGATC ((((((...)))))) | 53.3 °C | -38.8 kcal/mol |
| GCCGTGCGAAAGCGGGGC (((..((....))..))) | 67.3 °C | -34.8 kcal/mol |
| GATCATAAACATGATC ((((((....)))))) | 43.1 °C | -31 kcal/mol |
| GATCAAACCGTTGATC ((((((....)))))) | 42 °C | -30.6 kcal/mol |
| GTGGTCGGAAACGGCCAC ((((.((....)).)))) | 63.5 °C | -33.7 kcal/mol |
| GATCTTCCCGAAGATC ((((((....)))))) | 49.4 °C | -40.8 kcal/mol |
| GGTCGGCGAAAGCCTACC (((.(((....))).))) | 53.5 °C | -25.9 kcal/mol |
| GTTCTGGGAAACCAAAAC (((.(((....))).))) | 26.5 °C | -12.4 kcal/mol |
| GTGACGGGAAACTGTCGC (.(((.(....).))).) | 45.8 °C | -28.2 kcal/mol |
| GCAATCTCGAAAGAGTGC (((..(((....)))))) | 43.2 °C | -24.5 kcal/mol |
| GGCACAGGAAACCATGCC ((((..(....)..)))) | 36.1 °C | -16.3 kcal/mol |
| GGCACGGGAAACTGTGCC (((((.(....).))))) | 62.2 °C | -41.4 kcal/mol |
| GCTCCGCGAAAGCTTAGC (((..((....))..))) | 35.1 °C | -14.4 kcal/mol |
| GCTCCCGAAAGGGCCAGC ((((((....)))..))) | 34.8 °C | -11.7 kcal/mol |
| GATCGCCTCTGCGATC ((((((....)))))) | 66.5 °C | -37 kcal/mol |
| GATCAAGCGCTTGATC ((((((....)))))) | 55.9 °C | -51.6 kcal/mol |

| Sequence | Tm [1] | folding enthalpy [2] |
| --- | --- | --- |
| GCTCGGCGAAAGCGCAGC (((..((....))..))) | 51.1 °C | -9.7 kcal/mol |
| GGAACAGGAAACTGTTCC (((((((....))))))) | 60.6 °C | -35.9 kcal/mol |
| GGTGTTTCGAAAGAAACC (((..(((....)))))) | 42.5 °C | -13.2 kcal/mol |
| GAGTAGGGAAACTTACTC (((((.(....).))))) | 35.5 °C | -25.6 kcal/mol |
| GGCACCGAAAGGTTGGCC ((((((....)))..))) | 53.3 °C | -28.1 kcal/mol |
| GCAGATGAAAATCTGC ((((((....)))))) | 59.9 °C | -39 kcal/mol |
| GGGATCGGAAACGGTCCC ((((.((....)).)))) | 57.8 °C | -47.5 kcal/mol |
| GTCGCTCGAAAGAGGAC (((.(((....)))))) | 45.4 °C | -18.1 kcal/mol |
| GGCCCACGAAAGTGGCC (((.(((....)))))) | 65.4 °C | -17.8 kcal/mol |
| GGTACGTCGAAAGACACC (((..(((....)))))) | 33.3 °C | -9.89 kcal/mol |
| TGAAAGAAATTTCA (((((....))))) | 26.4 °C | -5.86 kcal/mol |
| GGGCTACCGAAAGGTCCC (((..(((....)))))) | 39.4 °C | -18.8 kcal/mol |
| GTCCTAGGAAACTAGGGC (.(((((....))))).) | 49.4 °C | -32.9 kcal/mol |
| GATCGAAATTCGATC ((((((...)))))) | 48.9 °C | -33.7 kcal/mol |
| GCACATGGAAACATGCAC (..((((....))))..) | 28.2 °C | -15.2 kcal/mol |
| GTCTTCCGAAAGGACGAC (((.(((....))).))) | 48.6 °C | -40.7 kcal/mol |
| GATCCACGCTGGATC ((((((...)))))) | 51.6 °C | -31.3 kcal/mol |
| GCTGGCGGAAACGCTGGC ((..(((....)))..)) | 53.7 °C | -32.7 kcal/mol |
| GCGCAACGAAAGTTACGC (((.(((....))).))) | 57.5 °C | -44.9 kcal/mol |
| GTAATGCGAAAGCATAC (((.(((....)))))) | 46 °C | -13.3 kcal/mol |
| GCTTGTGGAAACATGAGC (((..((....))..))) | 37.7 °C | -29.4 kcal/mol |
| GGGATCGAAAGATGGCCC ((((((....)))..))) | 33.5 °C | -13.8 kcal/mol |
| GTAAGTGGAAACACTTGC (.(((((....))))).) | 45 °C | -26.7 kcal/mol |

| Sequence | Tm [1] | folding enthalpy [2] |
| --- | --- | --- |
| GTGTGACGAAAGTCGCAC (((.(((....))).))) | 65.9 °C | -42.5 kcal/mol |
| GTCGTCGAAAGACCCGAC ((((((....)))..))) | 31.3 °C | -14.5 kcal/mol |
| GGGTACGAAAGTACTCCC ((((((....)))..))) | 45.6 °C | -13.4 kcal/mol |
| GACGGCGAAAGCCCCGTC ((((((....)))..))) | 42.8 °C | -15.8 kcal/mol |
| GACGCCGAAAGGCTAGTC ((((((....)))..))) | 46.8 °C | -18.1 kcal/mol |
| GATCTAGATCTAGATC ((((((....)))))) | 47.5 °C | -37.3 kcal/mol |
| GCGCAACGAAAGTTTCGC (((.(((....))).))) | 52.9 °C | -43 kcal/mol |
| GCAGGGGAAACCCTGC ((((((....)))))) | 68.1 °C | -34.9 kcal/mol |
| GATCTAAGCGTAGATC ((((((....)))))) | 36.9 °C | -27 kcal/mol |
| GCAACGGGAAACCGTTAC (.(((((....))))).) | 38.6 °C | -13.3 kcal/mol |
| GCGGGCGAAAGCCCACGC ((((((....)))..))) | 65.5 °C | -14 kcal/mol |
| GAACACACGAAAGTGTTC (((..(((....)))))) | 46.2 °C | -20.5 kcal/mol |
| GATCGTCCAAACGATC ((((((....)))))) | 55.2 °C | -42.7 kcal/mol |
| GTTTGCTCGAAAGAGAAC (((..(((....)))))) | 27 °C | -14.7 kcal/mol |
| GCAGTCGGAAACGACTAC (.(((((....))))).) | 41.7 °C | -13.4 kcal/mol |
| GTAGCCGAAAGGCAGTAC ((((((....)))..))) | 30.4 °C | -9.03 kcal/mol |
| GATCCTTGTGAGGATC ((((((....)))))) | 56.1 °C | -38 kcal/mol |
| GGTGTCCGAAAGGAAACC (((.(((....))).))) | 52.7 °C | -27.9 kcal/mol |
| GATCATGAAGATGATC ((((((....)))))) | 50.3 °C | -34.9 kcal/mol |
| GCTTGCGAAAGCAGAGC ((((((....))).))) | 52.7 °C | -18.6 kcal/mol |
| GCAAGCGAAAGCTGTTGC ((((((....)))..))) | 45.9 °C | -15.7 kcal/mol |
| GACGATGGAAACATTGTC (((.(((....))).))) | 47.1 °C | -35.2 kcal/mol |
| GATCAGCCACTGATC ((((((...)))))) | 48.6 °C | -32 kcal/mol |

| Sequence | Tm [1] | folding enthalpy [2] |
| --- | --- | --- |
| GGTCTCGAAAGAGTACC ((((((....))).))) | 46.8 °C | -24.3 kcal/mol |
| GATTGTGGAAACACAACC (.(((((....))))).) | 35.9 °C | -16.9 kcal/mol |
| GGGTTTGGAAACGAATCC ((.((.(....).)).)) | 34.6 °C | -25.1 kcal/mol |
| GTCTGCGAAAGCATGAC ((((((....))).))) | 52.7 °C | -23.5 kcal/mol |
| GCTGAGCGAAAGCCCCGC ((.(.((....)).).)) | 35.8 °C | -12 kcal/mol |
| GCACGTGGAAACACATGC (((.(((....))).))) | 45.1 °C | -31.9 kcal/mol |
| GCGAAGCGAAAGCATAGC ((.(.((....)).).)) | 52.5 °C | -15.7 kcal/mol |
| GGTCTACGAAAGTACACC (((.(((....))).))) | 35.8 °C | -22 kcal/mol |
| GCTGGTGCGAAAGCAAGC (((..(((....)))))) | 43 °C | -14.5 kcal/mol |
| CGTGGGCGGAAACGCACG (((..(((....)))))) | 53.1 °C | -13.4 kcal/mol |
| GATCCCTGTTGGGATC ((((((....)))))) | 62 °C | -42.8 kcal/mol |
| GCGCGAGGAAACTCACGC (((.(((....))).))) | 53.8 °C | -38.2 kcal/mol |
| GCGAAGACTCGC ((((....)))) | 44.8 °C | -15.8 kcal/mol |
| GCGTCTGGAAACAGATGC ((.((((....)))).)) | 54.6 °C | -55.5 kcal/mol |
| GCGCCAGCGAAAGCTCGC (((..(((....)))))) | 45 °C | -8.39 kcal/mol |
| GCGCGCGGAAACGCACGC (((.(((....))).))) | 67.8 °C | -32.6 kcal/mol |
| GCGTTCCGAAAGGACCGC (((.(((....))).))) | 58.4 °C | -46.4 kcal/mol |
| GGTCCCGAAAGGGGGACC ((((((....)))..))) | 59.2 °C | -25.4 kcal/mol |
| GCGAATGCTCGC ((((....)))) | 57.7 °C | -11.5 kcal/mol |
| GATCATCGTTATGATC ((((((....)))))) | 47.2 °C | -32.4 kcal/mol |
| GCCGACGGAAACGTCAGC ((.((((....)))).)) | 49.6 °C | -23.6 kcal/mol |
| GCGATGCTCGC ((((...)))) | 54.9 °C | -14.1 kcal/mol |
| GATCAGCCCACTGATC ((((((....)))))) | 51.6 °C | -37.6 kcal/mol |
